Measurements taken from ChEMBL document CHEMBL4393724, “Betulin-1,4-quinone hybrids: Synthesis, anticancer activity and molecular docking study with NQO1 enzyme” (Eur J Med Chem, 2019).
pIC50: −log10 of the molar value. The source made the active and inactive calls. The rule behind the calls is not given here.

What was measured:
[1] = molecular target: NAD(P)H dehydrogenase [quinone] 1 (Homo sapiens) (UniProt P15559); assay: Inhibition of NQO1 in human MCF7 cells assessed as increase in BAX expression at 0.5 times of IC50 incubated for 24 hrs by RT-PCR; assay type: cell-based
Method in brief: (§1)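 Cultured cells were exposed for 24 h to compound at half its IC50. Transcription of H3, TP53, CDKN1A, BAX and BCL-2 was quantified by real-time RT-qPCR with SYBR Green as mRNA copy numbers and compared with untreated control. The BAX/BCL-2 ratio was calculated from the mRNA copies.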

[2] = molecular target: NAD(P)H dehydrogenase [quinone] 1 (Homo sapiens) (UniProt P15559); assay: Inhibition of NQO1 in human MCF7 cells assessed as effect on Bcl2 expression at 0.5 times of IC50 incubated for 24 hrs by RT-PCR; assay type: cell-based; method in brief: as §1
[3] = system: COLO-829; assay: Antiproliferative activity against human COLO829 cells assessed as reduction in cell viability incubated for 72 hrs by WST1 assay; assay type: functional, cell-based; details: Homo sapiens, COLO-829, 72 h; read-out: IC50
[4] = molecular target: NAD(P)H dehydrogenase [quinone] 1 (Homo sapiens) (UniProt P15559); assay: Inhibition of NQO1 in human A549 cells assessed as effect on Bcl2 expression at 0.5 times of IC50 incubated for 24 hrs by RT-PCR; assay type: cell-based; method in brief: as §1
[5] = molecular target: NAD(P)H dehydrogenase [quinone] 1 (Homo sapiens) (UniProt P15559); assay: Inhibition of NQO1 in human C32 cells assessed as increase in TP53 expression at 0.5 times of IC50 incubated for 24 hrs by RT-PCR; assay type: cell-based; method in brief: as §1
[6] = molecular target: NAD(P)H dehydrogenase [quinone] 1 (Homo sapiens) (UniProt P15559); assay: Inhibition of NQO1 in human A549 cells assessed as increase in TP53 expression at 0.5 times of IC50 incubated for 24 hrs by RT-PCR; assay type: cell-based; method in brief: as §1
[7] = system: C32; assay: Induction of apoptosis in human C32 cells assessed as increase in BAX/Bcl2 expression at 0.5 times of IC50 incubated for 24 hrs by RT-PCR relative to control; assay type: functional; method in brief: as §1
[8] = system: SNB-19; assay: Antiproliferative activity against human SNB19 cells assessed as reduction in cell viability incubated for 72 hrs by WST1 assay; assay type: functional, cell-based; details: for pIC50: Homo sapiens, SNB-19, 72 h, read-out: IC50
[9] = molecular target: NAD(P)H dehydrogenase [quinone] 1 (Homo sapiens) (UniProt P15559); assay: Inhibition of NQO1 in human C32 cells assessed as increase in BAX expression at 0.5 times of IC50 incubated for 24 hrs by RT-PCR; assay type: cell-based; method in brief: as §1
[10] = molecular target: NAD(P)H dehydrogenase [quinone] 1 (Homo sapiens) (UniProt P15559); assay: Inhibition of NQO1 in human MCF7 cells assessed as increase in CDKN1A expression at 0.5 times of IC50 incubated for 24 hrs by RT-PCR; assay type: cell-based; method in brief: as §1
[11] = system: T47D; assay: Antiproliferative activity against human T47D cells assessed as reduction in cell viability incubated for 72 hrs by WST1 assay; assay type: functional, cell-based; details: Homo sapiens, T47D, 72 h; read-out: IC50
[12] = system: MCF7; assay: Antiproliferative activity against human MCF7 cells assessed as reduction in cell viability incubated for 72 hrs by WST1 assay; assay type: functional, cell-based; details: Homo sapiens, MCF7, 72 h; read-out: IC50
Method in brief: (§2)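 Cells held at 37 °C under 5% CO2 and seeded at 5 × 10^4 cells/well in DMEM with 10% FCS plus streptomycin and penicillin. Compounds were dissolved in DMSO and exposed for 72 h. WST-1 formazan was read at 450 nm. IC50 was derived from the mean ± SD of at least three independent experiments run in triplicate. Cisplatin served as reference.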

[13] = molecular target: NAD(P)H dehydrogenase [quinone] 1 (Homo sapiens) (UniProt P15559); assay: Inhibition of NQO1 in human C32 cells assessed as increase in CDKN1A expression at 0.5 times of IC50 incubated for 24 hrs by RT-PCR; assay type: cell-based; method in brief: as §1
[14] = molecular target: NAD(P)H dehydrogenase [quinone] 1 (Homo sapiens) (UniProt P15559); assay: Inhibition of NQO1 in human A549 cells assessed as increase in CDKN1A expression at 0.5 times of IC50 incubated for 24 hrs by RT-PCR; assay type: cell-based; method in brief: as §1
[15] = molecular target: NAD(P)H dehydrogenase [quinone] 1 (Homo sapiens) (UniProt P15559); assay: Inhibition of NQO1 in human MCF7 cells assessed as increase in TP53 expression at 0.5 times of IC50 incubated for 24 hrs by RT-PCR; assay type: cell-based; method in brief: as §1
[16] = molecular target: NAD(P)H dehydrogenase [quinone] 1 (Homo sapiens) (UniProt P15559); assay: Inhibition of NQO1 in human MCF7 cells assessed as decrease in histone H3 expression at 0.5 times of IC50 incubated for 24 hrs by RT-PCR; assay type: cell-based; method in brief: as §1
[17] = molecular target: NAD(P)H dehydrogenase [quinone] 1 (Homo sapiens) (UniProt P15559); assay: Inhibition of NQO1 in human A549 cells assessed as increase in BAX expression at 0.5 times of IC50 incubated for 24 hrs by RT-PCR; assay type: cell-based; method in brief: as §1
[18] = molecular target: NAD(P)H dehydrogenase [quinone] 1 (Homo sapiens) (UniProt P15559); assay: Inhibition of NQO1 in human C32 cells assessed as effect on Bcl2 expression at 0.5 times of IC50 incubated for 24 hrs by RT-PCR; assay type: cell-based; method in brief: as §1
[19] = system: MCF7; assay: Induction of apoptosis in human MCF7 cells assessed as increase in BAX/Bcl2 expression at 0.5 times of IC50 incubated for 24 hrs by RT-PCR; assay type: functional, cell-based; method in brief: as §1
[20] = system: C32; assay: Antiproliferative activity against human C32 cells assessed as reduction in cell viability incubated for 72 hrs by WST1 assay; assay type: functional, cell-based; details: Homo sapiens, C32, 72 h; read-out: IC50; method in brief: as §2
[21] = molecular target: NAD(P)H dehydrogenase [quinone] 1 (Homo sapiens) (UniProt P15559); assay: Inhibition of NQO1 in human C32 cells assessed as decrease in histone H3 expression at 0.5 times of IC50 incubated for 24 hrs by RT-PCR; assay type: cell-based; method in brief: as §1
[22] = molecular target: NAD(P)H dehydrogenase [quinone] 1 (Homo sapiens) (UniProt P15559); assay: Inhibition of NQO1 in human A549 cells assessed as decrease in of histone H3 expression at 0.5 times of IC50 incubated for 24 hrs by RT-PCR; assay type: cell-based; method in brief: as §1
[23] = system: A549; assay: Antiproliferative activity against human A549 cells assessed as reduction in cell viability incubated for 72 hrs by WST1 assay; assay type: functional, cell-based; details: Homo sapiens, A549, 72 h; read-out: IC50; method in brief: as §2
[24] = system: MDA-MB-231; assay: Antiproliferative activity against human MDA-MB-231 cells assessed as reduction in cell viability incubated for 72 hrs by WST1 assay; assay type: functional, cell-based; details: for pIC50: Homo sapiens, MDA-MB-231, 72 h, read-out: IC50
[25] = system: A549; assay: Induction of apoptosis in human A549 cells assessed as increase in BAX/Bcl2 expression at 0.5 times of IC50 incubated for 24 hrs by RT-PCR; assay type: functional, cell-based; method in brief: as §1
[26] = molecular target: NAD(P)H dehydrogenase [quinone] 1 (Homo sapiens) (UniProt P15559); assay: Inhibition of NQO1 in human C32 cells assessed as decrease in Bcl2 expression at 0.5 times of IC50 incubated for 24 hrs by RT-PCR; assay type: cell-based; method in brief: as §1
[27] = molecular target: NAD(P)H dehydrogenase [quinone] 1 (Homo sapiens) (UniProt P15559); assay: Inhibition of NQO1 in human A549 cells assessed as decrease in Bcl2 expression at 0.5 times of IC50 incubated for 24 hrs by RT-PCR; assay type: cell-based; method in brief: as §1

Chain of NAD(P)H dehydrogenase [quinone] 1 (Homo sapiens) (P15559 whole entry): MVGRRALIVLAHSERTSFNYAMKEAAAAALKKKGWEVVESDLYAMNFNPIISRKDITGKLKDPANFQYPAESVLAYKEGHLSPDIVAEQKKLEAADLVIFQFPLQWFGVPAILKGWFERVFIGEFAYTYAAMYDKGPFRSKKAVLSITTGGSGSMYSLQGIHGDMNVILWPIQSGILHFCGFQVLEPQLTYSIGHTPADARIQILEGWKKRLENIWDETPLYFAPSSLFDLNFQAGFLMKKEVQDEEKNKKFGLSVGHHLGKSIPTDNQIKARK

Activity [1] | Activity [2] | pIC50 [3] | Activity [5] | Activity [6] | Activity [9] | Activity [10] | pIC50 [11] | pIC50 [12] | Activity [13] | Activity [14] | Activity [15] | Activity [16] | Activity [17] | Activity [21] | Activity [22] | pIC50 [23] | SMILES | Ratio [7] | Activity [19] | pIC50 [20] | also measured
Active | inactive | 5.18 | Active | Active | Active | Active | 4.00 | 4.85 | Active | Active | Active | Active | Active | Active | Active | 6.35 | C#CC(=O)OC[C@]12CC[C@@H](C(=C)C)[C@@H]1[C@H]1CC[C@@H]3[C@@]4(C)CC[C@H](OC5=C(Cl)C(=O)c6cccnc6C5=O)C(C)(C)[C@@H]4CC[C@@]3(C)[C@]1(C)CC2 | 4 - 5 | Active | 5.90 | Activity [4]: inactive; pIC50 [8]: 4.38; Activity [18]: inactive; pIC50 [24]: 5.61; Activity [25]: Active
Active | inactive | 6.89 | Active | Active | Active | Active | 4.91 | 5.06 | Active | Active | Active | Active | Active | Active | Active | 6.11 | C=C(C)[C@@H]1CC[C@]2(COC(C)=O)CC[C@]3(C)[C@H](CC[C@@H]4[C@@]5(C)CC[C@H](OC6=C(Cl)C(=O)c7ccccc7C6=O)C(C)(C)[C@@H]5CC[C@]43C)[C@@H]12 | 4 - 5 | Active | 5.76 | Activity [4]: inactive; pIC50 [8]: 5.12; Activity [18]: inactive; IC50 ([24]; mda-mb-231): Not Active; Activity [25]: Active
Active | inactive | 5.33 | Active | Active | Active | Active | 4.95 | 5.80 | Active | Active | Active | Active | Active | Active | Active | 6.23 | C=C(C)[C@@H]1CC[C@]2(COC(C)=O)CC[C@]3(C)[C@H](CC[C@@H]4[C@@]5(C)CC[C@H](OC6=C(Cl)C(=O)c7ccc(C)nc7C6=O)C(C)(C)[C@@H]5CC[C@]43C)[C@@H]12 | 4 - 5 | Active | 5.19 | IC50 ([8]; snb-19): Not Active; Activity [26]: Active; Activity [27]: Active; pIC50 [24]: 6.05; Activity [25]: Active
